# Assay results collected from several papers.
# Compare with care: the assays were run in different laboratories.
# Target: Tyrosine-protein kinase Fgr (FGR, Homo sapiens, UniProt P09769)
Compound,test,conditions,remaining binding
F[C@@H]1CCN(c2nccc(-c3cnn4ncccc34)n2)C1,binding,1 µM,81%
O=C(NCc1ncc(C(F)(F)F)cc1Cl)c1ccc2c(c1)C1(CCS(=O)(=O)CC1)[C@H](C1CC1)N2S(=O)(=O)c1ccc(F)cc1,"cell-free assay, competition with immobilised ligand",1 µM,100%
O=C(Nc1c[nH]nc1C(=O)NC1CCNCC1)c1cc(F)cc(F)c1,"binding, competition with immobilised ligand",1 µM,100%
O=C(NCCCN1CCOCC1)c1ccc(Nc2ncc(Cl)c(-c3ccc(Cl)s3)n2)cc1,"cell-free assay, competition with immobilised ligand",1 µM,91%
CCN1CCN(Cc2ccc(C(=O)Nc3ccc(C)c(Oc4ccc5c(c4)CC(=O)N5)c3)cc2C(F)(F)F)CC1,"binding, competition with immobilised ligand",1 µM,68%
CC1CCCN1c1nccc(-c2cnn3ncccc23)n1 (centres unmarked),binding,1 µM,98%
CCC(=N\O)/C(C)=C/c1ccc(F)cc1,"cell-free assay, competition with immobilised ligand",1 µM,67%
O=C(c1ccc(Nc2nccc(-c3cc4ccccc4s3)n2)cc1)N1CCC(N2CCCC2)CC1,"cell-free assay, competition with immobilised ligand",1 µM,93%
Cc1cnn2ncc(-c3ccnc(N(C)C)n3)c2c1,binding,1 µM,100%
CCS(=O)(=O)c1cc2cc(C[C@](O)(CC(C)(C)c3ccc(F)cc3C(N)=O)C(F)(F)F)[nH]c2cn1,"cell-free assay, competition with immobilised ligand",1 µM,100%
CN(CCCC(F)(F)F)c1nccc(-c2cnn3ncccc23)n1,binding,1 µM,85%
Cc1cnc(Nc2ccc(C(=O)N3CCC(N4CCCC4)CC3)cc2)nc1-c1cc2ccccc2s1,"cell-free assay, competition with immobilised ligand",1 µM,53%
c1cncc(-c2cccc(Nc3nccc(NC4CCCCC4)n3)c2)c1,"binding, competition with immobilised ligand",10 µM,14%
COc1ncc2cc3ccccc3nc2c1C#N,"cell-free assay, competition with immobilised ligand",5 µM,100%
CN(C)CC#Cc1ccc(OCCCc2sc(N3CCc4cccc(C(=O)Nc5nc6ccccc6s5)c4C3)nc2C(=O)O)c(F)c1,"cell-free assay, competition with immobilised ligand",1 µM,100%
CN(C)c1nccc(-c2cnn3ncccc23)n1,binding,1 µM,100%
Cc1nccc(COC(=O)N2C[C@@H]3[C@@H](CNC(=O)c4ccc5[nH]nnc5c4)[C@@H]3C2)n1,"cell-free assay, competition with immobilised ligand",1 µM,100%
COc1cnc(Nc2cccc(S(N)(=O)=O)c2)nc1N1CCN(c2ccccc2)CC1,"binding, competition with immobilised ligand",1 µM,95%
C[C@H]1CCN(c2nccc(-c3cnn4ncccc34)n2)C1,binding,1 µM,100%
CN([C@@H]1CCc2c(CC(=O)O)c3ccccc3n2C1)S(=O)(=O)c1ccc(F)cc1,"cell-free assay, competition with immobilised ligand",1 µM,93%
